Activity calls are given as the source filed them. The calls are words filed in the database; no cut-off is given here.
Key:
[1] = tested on: Influenza A virus (A/California/04/2009(H1N1)); assay: Inhibition of Influenza A (A/California/04/2009) (H1N1) clinical isolate N-terminal truncated PA endonuclease at 500 nM using 5'-FAM/3-TAMRA quencer labeled 17-mer ssDNA-oligo as substrate measured over 45 mins by FRET assay relative to control
[2] = molecular target: T1, Arginase-1 (Homo sapiens) (UniProt P05089); assay: Inhibition of full length human arginase 1 expressed in Escherichia coli BL21(DE3) at 200 uM using unlabeled L-arginine/L-[guanidino-14C]arginine as substrate after 5 mins by liquid scintillation counting method relative to control
T1 sequence (whole entry): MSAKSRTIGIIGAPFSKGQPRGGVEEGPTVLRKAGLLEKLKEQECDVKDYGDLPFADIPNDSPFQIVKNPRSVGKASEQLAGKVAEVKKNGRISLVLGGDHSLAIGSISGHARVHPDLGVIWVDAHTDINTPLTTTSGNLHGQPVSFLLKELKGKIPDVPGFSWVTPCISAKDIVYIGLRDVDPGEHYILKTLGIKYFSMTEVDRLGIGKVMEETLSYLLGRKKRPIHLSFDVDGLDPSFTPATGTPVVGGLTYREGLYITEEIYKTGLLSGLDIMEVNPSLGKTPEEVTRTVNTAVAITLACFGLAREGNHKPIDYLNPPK
How it was run: (§1)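 Single-concentration cross-inhibition screen, final inhibitor 200 μM, percent inhibition relative to positive and negative controls; run per literature protocols (Arg1, MetAP1 Mn2+ isoform, NDM-1).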

[3] = tested on: Bacteria; assay: Inhibition of bacterial NDM1 at 200 uM using chromacef as substrate preincubated for 10 mins followed by substrate addition; how it was run: as §1
[4] = Inhibition of Influenza A (A/California/04/2009) (H1N1) clinical isolate N-terminal truncated PA endonuclease using 5'-FAM/3-TAMRA quencer labeled 17-mer ssDNA-oligo as substrate measured over 45 mins by FRET assay; parameters: species or system Influenza A virus (A/California/04/2009(H1N1))
How it was run: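 Cleavage of a 5'-FAM/3'-TAMRA 17-mer ssDNA substrate (200 nM) by influenza PA endonuclease (4 nM) in 20 mM Tris, 150 mM NaCl, 2 mM MnCl2, 10 mM β-mercaptoethanol, 0.2% Triton-X100, pH 8.0.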

[5] = tested on: Influenza A virus (A/California/04/2009(H1N1)); assay: Inhibition of Influenza A (A/California/04/2009) (H1N1) clinical isolate N-terminal truncated PA endonuclease at 500 nM using 5'-FAM/3-TAMRA quencer labeled 17-mer ssDNA-oligo as substrate measured over 45 mins in presence of up to 25 mM metal ions by FRET assay relative to control
[6] = molecular target: Human immunodeficiency virus type 1 integrase (Human immunodeficiency virus 1) (UniProt Q7ZJM1); assay: Inhibition of recombinant HIV1 integrase 3'-processing activity at 200 uM using 5'-end [32P]-labeled oligonucleotide substrate after 60 mins by densitometric analysis relative to control
Sequence of Human immunodeficiency virus type 1 integrase (Human immunodeficiency virus 1) (Q7ZJM1 as listed by the source): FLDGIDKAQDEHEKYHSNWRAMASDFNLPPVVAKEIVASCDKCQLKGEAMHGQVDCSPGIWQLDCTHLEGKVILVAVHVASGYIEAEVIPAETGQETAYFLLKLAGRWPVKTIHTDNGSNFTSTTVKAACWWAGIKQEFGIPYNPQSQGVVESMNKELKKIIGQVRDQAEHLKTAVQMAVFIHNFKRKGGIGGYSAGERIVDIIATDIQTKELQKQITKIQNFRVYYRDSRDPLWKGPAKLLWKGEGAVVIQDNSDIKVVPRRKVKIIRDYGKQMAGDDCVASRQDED

[7] = molecular target: Human immunodeficiency virus type 1 integrase (Human immunodeficiency virus 1) (UniProt Q7ZJM1); assay: Inhibition of recombinant HIV1 integrase strand transfer activity at 200 uM using 5'-end [32P]-labeled oligonucleotide substrate after 60 mins by densitometric analysis relative to control
[8] = molecular target: Carbonic anhydrase 2 (Homo sapiens) (UniProt P00918); assay: Inhibition of human carbonic anhydrase 2 at 200 uM using p-nitrophenyl acetate as substrate preincubated for 15 mins followed by substrate addition and measured every 1 min for 20 mins
How it was run: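 Single-point screen at 200 μM, percent inhibition relative to positive and negative controls, following literature protocols.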

[9] = molecular target: 72 kDa type IV collagenase (Homo sapiens) (UniProt P08253); assay: Inhibition of recombinant human MMP2 at 200 uM using Mca-Pro-Leu-Gly-Leu-Dpa-Ala-Arg-NH2.AcOH as substrate preincubated for 30 mins followed by substrate addition and measured every min for 20 mins by fluorescence assay
Sequence of 72 kDa type IV collagenase (Homo sapiens) (P08253 110-660 limits assumed): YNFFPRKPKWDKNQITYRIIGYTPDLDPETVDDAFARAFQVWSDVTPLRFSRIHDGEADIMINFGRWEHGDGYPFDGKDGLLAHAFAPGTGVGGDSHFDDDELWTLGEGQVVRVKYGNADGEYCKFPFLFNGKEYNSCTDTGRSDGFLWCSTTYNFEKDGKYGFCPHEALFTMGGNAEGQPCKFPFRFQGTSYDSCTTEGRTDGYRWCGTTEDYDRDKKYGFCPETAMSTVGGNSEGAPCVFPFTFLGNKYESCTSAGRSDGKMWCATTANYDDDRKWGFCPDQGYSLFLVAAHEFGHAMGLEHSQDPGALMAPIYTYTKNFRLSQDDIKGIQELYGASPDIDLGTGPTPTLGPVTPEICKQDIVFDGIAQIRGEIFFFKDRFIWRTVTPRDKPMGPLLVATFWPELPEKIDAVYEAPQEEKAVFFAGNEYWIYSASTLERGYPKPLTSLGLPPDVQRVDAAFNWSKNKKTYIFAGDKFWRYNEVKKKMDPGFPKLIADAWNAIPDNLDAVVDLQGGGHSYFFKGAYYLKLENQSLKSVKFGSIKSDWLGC

[10] = molecular target: Lactoylglutathione lyase (Homo sapiens) (UniProt Q04760); assay: Inhibition of human glyoxalase 1 at 200 uM relative to control
Sequence of Lactoylglutathione lyase (Homo sapiens) (Q04760 2-184 limits assumed): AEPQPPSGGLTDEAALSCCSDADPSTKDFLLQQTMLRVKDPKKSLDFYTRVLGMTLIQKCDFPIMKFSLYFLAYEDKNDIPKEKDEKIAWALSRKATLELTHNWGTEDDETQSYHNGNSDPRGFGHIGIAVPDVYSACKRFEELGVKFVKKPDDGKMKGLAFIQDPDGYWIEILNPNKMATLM

[11] = molecular target: T2, Protein deacetylase HDAC6 (Homo sapiens) (UniProt Q9UBN7); assay: Inhibition of N-terminal GST-tagged recombinant full length human HDAC6 expressed in baculovirus infected Sf9 insect cells at 200 uM using HDAC substrate 3 after 30 mins by fluorescence assay relative to control
T2 sequence (whole entry): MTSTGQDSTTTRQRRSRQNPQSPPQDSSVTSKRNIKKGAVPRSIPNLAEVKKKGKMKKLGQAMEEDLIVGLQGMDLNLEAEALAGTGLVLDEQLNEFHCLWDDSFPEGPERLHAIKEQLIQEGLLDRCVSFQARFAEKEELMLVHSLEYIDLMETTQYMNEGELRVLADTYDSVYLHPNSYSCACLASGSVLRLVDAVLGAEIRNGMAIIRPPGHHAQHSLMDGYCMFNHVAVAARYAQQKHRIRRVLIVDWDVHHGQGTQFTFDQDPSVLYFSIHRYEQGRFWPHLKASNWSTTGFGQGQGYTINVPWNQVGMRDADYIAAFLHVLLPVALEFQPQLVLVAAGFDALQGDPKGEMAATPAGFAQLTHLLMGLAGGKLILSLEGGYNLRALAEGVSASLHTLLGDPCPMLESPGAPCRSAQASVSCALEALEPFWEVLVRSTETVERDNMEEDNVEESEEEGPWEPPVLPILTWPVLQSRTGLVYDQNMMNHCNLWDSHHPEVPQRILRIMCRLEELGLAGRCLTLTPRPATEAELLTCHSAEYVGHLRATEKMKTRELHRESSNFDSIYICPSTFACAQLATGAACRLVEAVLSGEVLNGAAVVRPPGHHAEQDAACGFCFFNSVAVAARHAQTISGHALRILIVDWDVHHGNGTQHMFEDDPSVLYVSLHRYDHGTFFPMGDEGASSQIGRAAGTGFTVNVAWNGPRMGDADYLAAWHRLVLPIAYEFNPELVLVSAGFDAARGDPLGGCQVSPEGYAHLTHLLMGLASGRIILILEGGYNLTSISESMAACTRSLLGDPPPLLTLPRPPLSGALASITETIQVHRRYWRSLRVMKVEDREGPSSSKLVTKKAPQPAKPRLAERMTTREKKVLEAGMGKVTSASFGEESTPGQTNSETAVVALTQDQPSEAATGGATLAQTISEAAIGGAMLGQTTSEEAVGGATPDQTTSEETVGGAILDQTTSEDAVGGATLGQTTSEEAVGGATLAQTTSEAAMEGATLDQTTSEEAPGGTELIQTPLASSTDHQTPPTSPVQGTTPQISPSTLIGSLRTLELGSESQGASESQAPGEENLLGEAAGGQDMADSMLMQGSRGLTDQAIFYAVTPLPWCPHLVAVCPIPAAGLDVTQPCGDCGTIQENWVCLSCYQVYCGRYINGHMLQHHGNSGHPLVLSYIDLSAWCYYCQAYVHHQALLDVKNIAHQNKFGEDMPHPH

SMILES	inhibition [1] [%]	inhibition [2] [%]	inhibition [3] [%]	other results
O=C(O)c1ccc2cccnc2c1O	67	22	10	–
Cc1occ(O)c(=O)c1C(=O)O	21	5	15	–
Cc1nc(-c2[nH]ccc(=O)c2O)no1	30	6	3	–
O=C(O)c1cccc(=O)n1O	9	2	25	–
N/C(=N\O)c1[nH]ccc(=O)c1O	15	83	43	–
O=C(O)c1ccc2cccc(O)c2[n+]1[O-]	5	16	87	–
CNC(=O)c1oc(C)cc(=O)c1O	22	8	6	–
Cc1cc(O)c(=O)c(O)cc1C(=O)O	98	32	61	–
Cc1cc(=O)c(O)c(C(=O)O)n1C	21	2	1	–
O=C1c2c(O)cccc2Cc2cccc(O)c21	18	41	6	–
O=C(O)c1cccc(C(=O)O)n1 [DIPICOLINIC ACID]	–	–	–	IC50 [4]: > 500 µM; pIC50 [4]: < 3.3
Cc1cc(=O)c(O)c(C(N)=O)o1	30	5	8	–
Cc1cc(C(=O)O)c(O)c(=O)[nH]1	44	8	9	–
Cc1cc(=S)c(O)c(C(=O)O)o1	46	9	84	–
O=c1c(O)ccccc1O	95	92	92	–
Oc1cccc(O)c1O [PYROGALLOL]	21	49	63	IC50 [4]: 1.7 µM; pIC50 [4]: 5.8
Cc1cc(=O)c(O)c(C(=O)O)[nH]1	97	24	6	inhibition [5]: Active
CNC(=O)c1cc(C)[nH]c(=O)c1O	7	5	8	–
O=C(O)c1occc(=O)c1O	94	1	4	–
Cc1cc(=O)c(O)c(C(=O)O)n1O	81	12	22	–
Cc1nc(C(=O)O)c(O)c(=O)[nH]1	28	0	3	–
Nc1cccc(C(=O)O)c1O	0	11	7	–
O=C(O)c1cccc(O)c1O	15	82	15	–
Cc1cc(=O)c(O)c(-c2ncco2)o1	88	0	8	–
O=c1cc[nH]c(-c2nnn[nH]2)c1O	96	7	99	–
Cc1cc(=O)c(O)c(C(=O)O)o1	96	8	12 to 13	inhibition [6]: inactive; inhibition [7]: 37%; inhibition [8]: inactive; inhibition [9]: 11%; inhibition [10]: 11%; inhibition [11]: inactive; inhibition [5]: Active

— ChEMBL document CHEMBL4152388, “Structure-Activity Relationships in Metal-Binding Pharmacophores for Influenza Endonuclease” (J Med Chem, 2018)
